ChEMBL document CHEMBL1125604, “Synthesis and antitumor evaluations of symmetrically and unsymmetrically substituted 1,4-bis[(aminoalkyl)amino]anthracene-9,10-diones and 1,4-bis[(aminoalkyl)amino]-5,8-dihydroxyanthracene-9,10-diones” (J Med Chem, 1991)
≈ marks a conversion by molar mass, not a printed value.

Columns and labels:
L1210 = test: The compound was tested for its antitumor activity against L1210 cells; format: functional; conditions: Mus musculus, read-out: ID50 (the source's name)
Mus musculus [1] = test: At 12.5 mg/kg dose CDF1 mice were injected ip on (1,5,9) days after tumor transplantation to evaluate mean survival time; format: functional; conditions: route intraperitoneal
Procedure, shortened: (§1)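 CDF1 mice were inoculated ip with 10^6 murine leukemia cells on day 0. Drug was given ip starting 24 h later, on the day schedule listed in each line. Mice were checked daily for toxicity and survival, and day of death was recorded over a 60-day study. The result is reported as mean survival time of treated mice divided by that of controls, ×100.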

Mus musculus [2] = test: At 25 mg/kg dose CDF1 mice were injected ip on (1,5) days after tumor transplantation to evaluate mean survival time; format: functional; conditions: route intraperitoneal; procedure, shortened: as §1
Mus musculus [3] = test: At 50 mg/kg dose CDF1 mice were injected ip on (1,5) days after tumor transplantation to evaluate mean survival time; format: functional; conditions: route intraperitoneal; procedure, shortened: as §1
Mus musculus [4] = test: At 50 mg/kg dose CDF1 mice were injected ip on (1,5,9) days after tumor transplantation to evaluate mean survival time; format: functional; conditions: route intraperitoneal; procedure, shortened: as §1
Mus musculus [5] = test: At 25 mg/kg dose CDF1 mice were injected ip on (1,5,9) days after tumor transplantation to evaluate mean survival time; format: functional; conditions: route intraperitoneal; procedure, shortened: as §1
Mus musculus [6] = test: At 6.25 mg/kg dose CDF1 mice were injected ip on (1,5,9) days after tumor transplantation to evaluate mean survival time; format: functional; conditions: route intraperitoneal; procedure, shortened: as §1
Homo sapiens [7] = species on record: Homo sapiens; test: Inhibition of cellular growth was evaluated in vitro against human colon carcinoma subline resistant to DOXO (LOVO/DOXO).; format: functional, organism-based
Procedure, shortened: (§2)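 LOVO and LOVO/DOXO cells were grown at 37 °C under 5% CO2 in Ham's F12 with 20% fetal calf serum. They were plated at 2.5 × 10³ cells/dish and exposed continuously to drug for 144 h. Growth inhibition was read by MTT assay, and the ID50 (drug concentration giving 50% inhibition of growth versus control) was derived.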

Homo sapiens [8] = species on record: Homo sapiens; test: Inhibition of cellular growth was evaluated in vitro against human colon carcinoma LOVO; format: functional; procedure, shortened: as §2
Mus musculus [9] = test: At 12.5 mg/kg dose CDF1 mice were injected ip on (1) days after tumor transplantation to evaluate mean survival time; format: functional; conditions: route intraperitoneal; procedure, shortened: as §1
Mus musculus [10] = test: At 25 mg/kg dose CDF1 mice were injected ip on (1) days after tumor transplantation to evaluate mean survival time; format: functional; conditions: route intraperitoneal; procedure, shortened: as §1
Mus musculus [11] = test: At 50 mg/kg dose CDF1 mice were injected ip on 1 day after tumor transplantation to evaluate mean survival time; format: functional; conditions: route intraperitoneal; procedure, shortened: as §1
Mus musculus [12] = test: At 5 mg/kg dose CDF1 mice were injected ip on (1,5) days after tumor transplantation to evaluate mean survival time; format: functional; conditions: route intraperitoneal; procedure, shortened: as §1
Homo sapiens [13] = species on record: Homo sapiens; test: Inhibition of cellular growth was evaluated in vitro against human colon carcinoma LOVO.; format: functional, organism-based; procedure, shortened: as §2

Compound	IC50 (L1210)	T/C (Mus musculus [1])	T/C (Mus musculus [4])	T/C (Mus musculus [5])	IC50 (Homo sapiens [7])	further results
CN(C)CCNc1ccc(NCCCCN)c2c1C(=O)c1ccccc1C2=O	0.0045 µg/mL (≈ 0.0118 µM)	113%				T/C (Mus musculus [2]): 111%; T/C (Mus musculus [3]): 64%
CN(C)CCNc1ccc(NCCNCCO)c2c1C(=O)c1ccccc1C2=O	0.0038 µg/mL (≈ 0.00958 µM)		145%	148%		
CN(C)CCNc1ccc(NCCNCCO)c2c1C(=O)c1c(O)ccc(O)c1C2=O	0.00017 µg/mL (≈ 0.000397 µM)	187%		244%	0.024 µg/mL (≈ 0.056 µM)	T/C (Mus musculus [6]): 188%; IC50 (Homo sapiens [8]): 0.001 µg/mL (≈ 0.00233 µM)
CN(C)CCNc1ccc(N(C)CCN(C)C)c2c1C(=O)c1ccccc1C2=O	0.5 µg/mL (≈ 1.27 µM)		127%			T/C (Mus musculus [2]): 108%
CN(C)CCN(C)c1ccc(N(C)CCN(C)C)c2c1C(=O)c1ccccc1C2=O	4.6 µg/mL (≈ 11.3 µM)					T/C (Mus musculus [9]): 103%; T/C (Mus musculus [10]): 100%; T/C (Mus musculus [11]): 95%
NCCCCNc1ccc(NCCNCCO)c2c1C(=O)c1c(O)ccc(O)c1C2=O	0.0007 µg/mL (≈ 0.00163 µM)					T/C (Mus musculus [12]): 138%
O=C1c2ccccc2C(=O)c2c(NC3CC3)ccc(NC3CC3)c21	> 10 µg/mL	112%		107%		T/C (Mus musculus [6]): 100%
CN(C)CCNc1ccc(NCCN)c2c1C(=O)c1ccccc1C2=O	0.03 µg/mL (≈ 0.0851 µM)	129%	180%	150%		
O=C1c2ccccc2C(=O)c2c(NCCNCCO)ccc(NCCNCCO)c21 [AMETANTRONE]	0.01 µg/mL (≈ 0.0242 µM)	177%	146%	252%	44.8 µg/mL (≈ 109 µM)	IC50 (Homo sapiens [13]): 0.283 µg/mL (≈ 0.685 µM)
COc1cccc2c1C(=O)c1c(O)c3c(c(O)c1C2=O)C[C@@](O)(C(=O)CO)C[C@@H]3O[C@H]1C[C@H](N)[C@H](O)[C@H](C)O1 [DOXORUBICIN]					3.84 µg/mL (≈ 7.07 µM)	IC50 (Homo sapiens [13]): 0.0247 µg/mL (≈ 0.0454 µM)
O=C1c2c(O)ccc(O)c2C(=O)c2c(NCCNCCO)ccc(NCCNCCO)c21 [MITOXANTRONE]					0.274 µg/mL (≈ 0.616 µM)	IC50 (Homo sapiens [13]): 0.0055 µg/mL (≈ 0.0124 µM)
